In ChEMBL document CHEMBL4371071, “Muscarinic agonist, (±)-quinuclidin-3-yl-(4-fluorophenethyl)(phenyl)carbamate: High affinity, but low subtype selectivity for human M1 - M5 muscarinic acetylcholine receptors” (Bioorg Med Chem Lett, 2019):
Calls of active or inactive are those of the source. No cut-off for these calls is given here.

Legend:
[1] = target: T1, Muscarinic acetylcholine receptor M2 (Homo sapiens, UniProt P08172); assay: Displacement of [3H]NMS from human M2 AChR expressed in CHO cell membranes after 1 to 2 hrs by liquid scintillation spectrometry method
T1 sequence (P08172 whole entry): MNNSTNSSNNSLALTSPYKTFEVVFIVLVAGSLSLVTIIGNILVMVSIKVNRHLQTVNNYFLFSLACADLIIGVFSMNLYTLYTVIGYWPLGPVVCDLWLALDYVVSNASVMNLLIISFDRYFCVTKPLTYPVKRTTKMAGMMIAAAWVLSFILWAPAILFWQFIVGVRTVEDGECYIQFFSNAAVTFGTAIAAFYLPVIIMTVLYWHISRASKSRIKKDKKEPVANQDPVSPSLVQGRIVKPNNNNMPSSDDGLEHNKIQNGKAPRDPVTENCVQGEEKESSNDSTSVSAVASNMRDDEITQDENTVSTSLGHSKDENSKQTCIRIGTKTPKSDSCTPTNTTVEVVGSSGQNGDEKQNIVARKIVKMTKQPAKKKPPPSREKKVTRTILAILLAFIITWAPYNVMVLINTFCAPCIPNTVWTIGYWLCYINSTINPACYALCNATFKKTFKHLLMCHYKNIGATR
In short: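 CHO membranes expressing the human subtype (20 µg protein/well) with 0.3 nM [3H]NMS and analog (1 nM–100 µM) in 50 mM Tris-HCl pH 7.4, 2 h at 25 °C. […] Filtered on GF/B, washed, counted by scintillation. IC50 taken from curves to give Ki; three independent experiments in duplicate.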

[2] = target: T2, Muscarinic acetylcholine receptor M2 (Homo sapiens) (UniProt P08172); assay: Displacement of [3H]NMS from human M2 AChR expressed in CHO cell membranes at 100 uM after 1 to 2 hrs by liquid scintillation spectrometry method relative to control
T2 sequence (whole entry): T1 sequence (P08172 whole entry)
In short: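 CHO membranes expressing the human subtype (20 µg protein/well) with 0.3 nM [3H]NMS and analog (1 nM–100 µM) in 50 mM Tris-HCl pH 7.4, 2 h at 25 °C. Filtered on GF/B, washed, counted by scintillation. IC50 taken from curves to give Ki; three independent experiments in duplicate.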

[3] = target: T3, Muscarinic acetylcholine receptor M3 (Homo sapiens, UniProt P20309); assay: Displacement of [3H]NMS from human M3 AChR expressed in CHO cell membranes after 1 to 2 hrs by liquid scintillation spectrometry method; format: cell-based
Target sequence in this assay (P20309 whole entry): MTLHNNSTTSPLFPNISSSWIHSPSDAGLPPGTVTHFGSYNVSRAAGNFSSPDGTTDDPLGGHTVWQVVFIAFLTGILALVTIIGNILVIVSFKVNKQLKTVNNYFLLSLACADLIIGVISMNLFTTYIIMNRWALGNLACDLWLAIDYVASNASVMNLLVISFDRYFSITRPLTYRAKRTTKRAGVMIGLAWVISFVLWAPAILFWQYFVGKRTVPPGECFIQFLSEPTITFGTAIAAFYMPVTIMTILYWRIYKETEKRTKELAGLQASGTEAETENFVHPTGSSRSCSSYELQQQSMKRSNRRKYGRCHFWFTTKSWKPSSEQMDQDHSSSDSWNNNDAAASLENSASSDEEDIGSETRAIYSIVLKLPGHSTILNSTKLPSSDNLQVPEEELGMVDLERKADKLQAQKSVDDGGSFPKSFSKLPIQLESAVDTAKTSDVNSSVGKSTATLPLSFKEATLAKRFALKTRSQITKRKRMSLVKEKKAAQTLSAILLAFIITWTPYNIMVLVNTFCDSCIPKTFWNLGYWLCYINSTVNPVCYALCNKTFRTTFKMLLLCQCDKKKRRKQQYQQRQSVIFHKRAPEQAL

[4] = organism: Homo sapiens; assay: Selectivity ratio of Ki for displacement of [3H]NMS from human M2 AChR expressed in CHO cell membranes to Ki for displacement of [3H]NMS from human M3 AChR expressed in CHO cell membranes
[5] = target: T4, Muscarinic acetylcholine receptor M4 (Homo sapiens, UniProt P08173); assay: Displacement of [3H]NMS from human M4 AChR expressed in CHO cell membranes after 1 to 2 hrs by liquid scintillation spectrometry method
T4 sequence (P08173 whole entry): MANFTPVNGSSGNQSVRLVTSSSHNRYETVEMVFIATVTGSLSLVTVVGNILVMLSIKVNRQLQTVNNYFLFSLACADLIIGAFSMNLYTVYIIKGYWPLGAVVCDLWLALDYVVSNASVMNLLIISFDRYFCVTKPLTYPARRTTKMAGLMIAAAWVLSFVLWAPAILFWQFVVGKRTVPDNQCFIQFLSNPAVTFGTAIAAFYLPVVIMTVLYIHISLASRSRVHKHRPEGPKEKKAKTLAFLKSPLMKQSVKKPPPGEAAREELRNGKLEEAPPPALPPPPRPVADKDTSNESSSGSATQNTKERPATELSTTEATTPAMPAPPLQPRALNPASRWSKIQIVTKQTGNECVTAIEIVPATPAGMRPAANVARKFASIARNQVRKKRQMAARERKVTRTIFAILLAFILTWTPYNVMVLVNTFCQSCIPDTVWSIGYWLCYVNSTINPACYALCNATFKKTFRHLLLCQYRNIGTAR
In short: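 Human M4-expressing CHO membranes (20 µg protein/well) incubated 2 h at 25 °C with 0.3 nM [3H]NMS and analog (1 nM–100 µM) in 50 mM Tris–HCl pH 7.4. […] Filtered, washed, counted by scintillation. IC50 taken from inhibition curves, Ki from three independent duplicate experiments (mean ± SEM).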

[6] = target: Muscarinic acetylcholine receptor (Rattus norvegicus) (UniProt P08482+P08483+P08485+P08911+P10980); assay: Agonist activity at muscarinic acetylcholine receptor in superfused rat striatal slices assessed as augmentation of oxotremorine-induced [3H]DA release at 0.1 to 10 uM preincubated for 35 mins in presence of [3H]DA followed by oxotremorine addition and measured after 25 mins by liquid scintillation spectroscopic method
In short: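 Rat striatal slices (500 µm) in Krebs' buffer pH 7.4 at 34 °C for 60 min, with 0.1 µM [3H]DA over the final 30 min. Superfused at 0.6 mL/min with 10 µM nomifensine and 10 µM pargyline; 5-min fractions. Basal outflow taken over 15 min, then test agent 35 min, then 100 µM oxotremorine 25 min. Overflow = summed radioactivity minus basal, by scintillation; n = 4–10.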

[7] = target: T5, Muscarinic acetylcholine receptor M1 (Homo sapiens) (UniProt P11229); conditions: CHO, at 100 µM
T5 sequence (whole entry): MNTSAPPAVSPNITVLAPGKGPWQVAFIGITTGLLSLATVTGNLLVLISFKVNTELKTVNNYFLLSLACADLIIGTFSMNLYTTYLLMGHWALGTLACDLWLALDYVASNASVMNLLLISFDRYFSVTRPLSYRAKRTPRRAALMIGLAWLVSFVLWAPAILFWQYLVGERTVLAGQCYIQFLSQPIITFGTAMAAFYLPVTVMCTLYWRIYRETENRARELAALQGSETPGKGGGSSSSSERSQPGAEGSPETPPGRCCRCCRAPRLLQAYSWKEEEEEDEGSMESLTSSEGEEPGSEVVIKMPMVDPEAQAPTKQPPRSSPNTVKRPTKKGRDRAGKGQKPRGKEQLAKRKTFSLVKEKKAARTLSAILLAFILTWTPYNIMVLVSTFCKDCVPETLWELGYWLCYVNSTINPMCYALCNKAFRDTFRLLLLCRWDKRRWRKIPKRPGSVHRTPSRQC

[8] = target: T3, Muscarinic acetylcholine receptor M3; conditions: CHO, at 100 µM
Target sequence in this assay (P20309 whole entry, looked up): as the sequence (P20309 whole entry) above

O=C(OC1CN2CCC1CC2)N(CCc1ccc(F)cc1)c1ccccc1 (racemic)
Ki [1]: 13 nM
Imax [2]: 100%
Ki [3]: 2.6 nM
Ratio Ki [4]: 5
Ki [5]: 2.2 nM
Activity [6]: Active
Imax [7]: 99.9%
Imax [8]: 100%
